From ChEMBL document CHEMBL2021854, “2-Aminopyrimidine based 4-aminoquinoline anti-plasmodial agents. Synthesis, biological activity, structure-activity relationship and mode of action studies” (Eur J Med Chem, 2012)

Experiments:
[1] = system: Plasmodium falciparum; test: Antiplasmodial activity chloroquine-sensitive Plasmodium falciparum 3D7 infected in human A+ erythrocytes assessed as inhibition of [3H]-hypoxanthine incorporation after 24 hrs by scintillation counting; type: functional, organism-based
[2] = system: Plasmodium falciparum; test: Antiplasmodial activity chloroquine-resistant Plasmodium falciparum K1 infected in human A+ erythrocytes assessed as inhibition of [3H]-hypoxanthine incorporation after 24 hrs by scintillation counting; type: functional, organism-based
[3] = system: Plasmodium falciparum; test: Resistant factor, ratio of IC50 for chloroquine-resistant Plasmodium falciparum K1 to IC50 for chloroquine-sensitive Plasmodium falciparum 3D7; type: functional
How it was run: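 Resistance factor computed as IC50 against K1 divided by IC50 against 3D7, both from the [3H]hypoxanthine incorporation assay.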

[4] = system: MDCK; test: Cytotoxicity against MDCK cells assessed as cell viability by colorimetric formazan-based MTS assay; design: species or system Canis lupus familiaris; conditions: dog, mdck
How it was run: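 Cytotoxicity on MDCK cells; 50% cytotoxic concentration from cell viability measured by colorimetric formazan-based MTS assay.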

[5] = Cytotoxicity against MDCK cells assessed as minimum compound concentration required to causes microscopically detectable alteration of normal cell morphology; type: cell-based, Canis lupus familiaris; conditions: dog
How it was run: (§1)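 Confluent, non-proliferating cell cultures were exposed to the compounds. The endpoint was the minimum concentration producing a microscopically detectable alteration of normal cell morphology.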

[6] = Selectivity index, ratio of CC50 for MDCK cells to IC50 for chloroquine-resistant Plasmodium falciparum K1; type: functional
How it was run: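 Selectivity index computed as MTS-based CC50 on MDCK cells divided by IC50 against P. falciparum K1.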

[7] = Cytotoxicity against african green monkey Vero cells assessed as minimum compound concentration required to causes microscopically detectable alteration of normal cell morphology; type: cell-based; conditions: chlorocebus sabaeus; how it was run: as §1
[8] = system: Human respirovirus 3; test: Antiviral activity against Parainfluenza-3 virus infected in african green monkey Vero cells assessed as inhibition of virus-induced cytopathogenicity after 4 days; type: functional, organism-based; conditions: Human respirovirus 3, Vero, 96 h
How it was run: (§2)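 Confluent HEL, Vero or HeLa monolayers were inoculated with 100 CCID50 of virus in the presence of varying concentrations of compound. Cytopathicity was scored when it reached completion in untreated, virus-infected control cultures.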

[9] = system: Mammalian orthoreovirus 1; test: Antiviral activity against Reovirus-1 infected in african green monkey Vero cells assessed as inhibition of virus-induced cytopathogenicity after 4 days; type: functional, organism-based; conditions: Mammalian orthoreovirus 1, Vero, 96 h; how it was run: as §2
[10] = system: Sindbis virus; test: Antiviral activity against Sindbis virus infected in african green monkey Vero cells assessed as inhibition of virus-induced cytopathogenicity after 4 days; type: functional, organism-based; conditions: 96 h; how it was run: as §2
[11] = system: Coxsackievirus B4; test: Antiviral activity against Coxsackie virus B4 infected in african green monkey Vero cells assessed as inhibition of virus-induced cytopathogenicity after 4 days; type: functional, organism-based; conditions: Enterovirus B, 96 h; how it was run: as §2
[12] = system: Punta Toro virus; test: Antiviral activity against Punta Toro virus infected in african green monkey Vero cells assessed as inhibition of virus-induced cytopathogenicity after 4 days; type: functional, organism-based; conditions: 96 h; how it was run: as §2
[13] = system: Human alphaherpesvirus 1; test: Antiviral activity against HSV1 KOS infected in HEL cells assessed as inhibition of virus-induced cytopathogenicity after 4 days; type: functional, organism-based; conditions: Human alphaherpesvirus 1, KOS, 96 h
How it was run: (§3)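 Confluent HEL or HeLa monolayers infected with 100 CCID50 of virus in the presence of varying compound concentrations.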

[14] = system: Human alphaherpesvirus 2; test: Antiviral activity against HSV2 G infected in HEL cells assessed as inhibition of virus-induced cytopathogenicity after 4 days; type: functional, organism-based; conditions: Human alphaherpesvirus 2, strain G, 96 h; how it was run: as §2
[15] = system: Vesicular stomatitis virus; test: Antiviral activity against Vesicular stomatitis virus infected in HEL cells assessed as inhibition of virus-induced cytopathogenicity after 4 days; type: functional, organism-based; conditions: 96 h; how it was run: as §3
[16] = system: Human alphaherpesvirus 1; test: Antiviral activity against thymidine kinase-deficient acyclovir-resistant HSV1 KOS infected in HEL cells assessed as inhibition of virus-induced cytopathogenicity after 4 days; type: functional, organism-based; conditions: Human alphaherpesvirus 1, KOS, 96 h; how it was run: as §3
[17] = Cytotoxicity against human HEL cells assessed as minimum compound concentration required to causes microscopically detectable alteration of normal cell morphology; type: cell-based; how it was run: as §1
[18] = Cytotoxicity against human HeLa cells assessed as minimum compound concentration required to causes microscopically detectable alteration of normal cell morphology; type: cell-based; how it was run: as §1
[19] = system: Vesicular stomatitis virus; test: Antiviral activity against Vesicular stomatitis virus infected in HeLa cells assessed as inhibition of virus-induced cytopathogenicity after 4 days; type: functional, organism-based; conditions: 96 h; how it was run: as §3
[20] = system: Coxsackievirus B4; test: Antiviral activity against Coxsackie virus B4 infected in human HeLa cells assessed as inhibition of virus-induced cytopathogenicity after 4 days; type: functional, organism-based; conditions: Enterovirus B, 96 h; how it was run: as §2
[21] = system: Respiratory syncytial virus; test: Antiviral activity against Respiratory syncytial virus infected in human HeLa cells assessed as inhibition of virus-induced cytopathogenicity after 4 days; type: functional, organism-based; conditions: 96 h; how it was run: as §2
[22] = system: Influenza A virus; test: Antiviral activity against Influenza A virus H1N1 infected in MDCK cells assessed as reduction visual scoring of virus-induced cytopathogenicity after 4 days; type: functional, organism-based; conditions: 96 h
How it was run: (§4)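 MDCK monolayers infected with 100 CCID50 of influenza A (H1N1 or H3N2) or influenza B, with varying compound concentrations. Cytopathicity read when untreated infected controls reached complete CPE.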

[23] = system: Influenza A virus; test: Antiviral activity against Influenza A virus H3N2 infected in MDCK cells assessed as reduction visual scoring of virus-induced cytopathogenicity after 4 days; type: functional, organism-based; conditions: 96 h; how it was run: as §4
[24] = system: Influenza B virus; test: Antiviral activity against Influenza B virus infected in MDCK cells assessed as reduction visual scoring of virus-induced cytopathogenicity after 4 days; type: functional, organism-based; conditions: 96 h; how it was run: as §4
[25] = system: Influenza A virus; test: Antiviral activity against Influenza A virus H1N1 infected in MDCK cells assessed as inhibition of virus-induced cytopathogenicity after 4 days by colorimetric formazan-based MTS assay; type: functional, organism-based; conditions: 96 h
[26] = system: Influenza A virus; test: Antiviral activity against Influenza A virus H3N2 infected in MDCK cells assessed as inhibition of virus-induced cytopathogenicity after 4 days by colorimetric formazan-based MTS assay; type: functional, organism-based; conditions: 96 h
[27] = system: Influenza B virus; test: Antiviral activity against Influenza B virus infected in MDCK cells assessed as inhibition of virus-induced cytopathogenicity after 4 days by colorimetric formazan-based MTS assay; type: functional, organism-based; conditions: 96 h
[28] = system: Human betaherpesvirus 5; test: Antiviral activity against Cytomegalovirus AD-169 infected in HEL cells assessed as inhibition of virus plaque formation after 4 days; type: functional, organism-based; conditions: Human betaherpesvirus 5, AD169, HEL, 96 h
[29] = system: Human betaherpesvirus 5; test: Antiviral activity against Human cytomegalovirus Davis infected in HEL cells assessed as inhibition of virus plaque formation after 4 days; type: functional, organism-based; conditions: Human betaherpesvirus 5, Davis, 96 h
[30] = system: HeLa; test: Cytotoxicity against human HeLa cells assessed as cell viability by colorimetric formazan-based MTS assay
[31] = system: Human alphaherpesvirus 3; test: Antiviral activity against […] expressing thymidine kinase infected in HEL cells assessed as reduction of virus plaque formation after 4 days; type: functional, cell-based; conditions: Human alphaherpesvirus 3, strain Oka vaccine, 96 h
[32] = system: Human alphaherpesvirus 3; test: Antiviral activity against thymidine kinase-deficient […] infected in HEL cells assessed as reduction of virus plaque formation after 4 days; type: functional, organism-based; conditions: Human alphaherpesvirus 3, 07-1, HEL, 96 h
[33] = Cytotoxicity against cat CRFK cells assessed as cell viability by colorimetric formazan-based MTS assay; design: species or system Felis catus; conditions: crfk
[34] = system: Feline infectious peritonitis virus; test: Antiviral activity against FIPV infected in cat CRFK cells assessed as inhibition of virus-induced cytopathic effect after 4 days by colorimetric formazan-based MTS assay; type: functional, cell-based; conditions: Alphacoronavirus 1, CRFK, 96 h
[35] = system: Felid alphaherpesvirus 1; test: Antiviral activity against Feline herpesvirus infected in cat CRFK cells assessed as inhibition of virus-induced cytopathic effect after 4 days by colorimetric formazan-based MTS assay; type: functional, organism-based; conditions: Felid alphaherpesvirus 1, CRFK, 96 h
[36] = system: Human immunodeficiency virus 1; test: Antiviral activity against HIV1 infected in human CEM cells assessed as inhibition of virus-induced cytopathic effect after 4 days; type: functional, organism-based; conditions: Human immunodeficiency virus 1, CCRF-CEM, 96 h
How it was run: (§5)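 CEM T-lymphocytes (~3 × 10^5 cells/ml) were infected with HIV-1 IIIB or HIV-2 ROD at ~100 CCID50, then immediately plated with a range of compound concentrations. Giant cell formation was scored microscopically after 4 days at 37 °C. Cytostatic activity was tested in parallel in uninfected CEM cells.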

[37] = system: Human immunodeficiency virus 2; test: Antiviral activity against HIV2 infected in human CEM cells assessed as inhibition of virus-induced cytopathic effect after 4 days; type: functional, organism-based; conditions: Human immunodeficiency virus 2, CCRF-CEM, 96 h; how it was run: as §5
[38] = Inhibition of beta-hematin formation assessed as Ferriprotoporphyrin IX biomineralisation at 1 mg/ml after 24 hrs; type: functional
How it was run: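 Hemin chloride (0.5 mg/ml in DMSO) mixed with 0.5 M sodium acetate buffer pH 4.4 and drug or solvent control, incubated 37 °C for 24 h. Pellet washed with DMSO to remove unreacted hemin, dissolved in 0.1 N NaOH, absorbance read at 405 nm; percent inhibition relative to control. Highest concentration tested 1 mg/ml.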

SMILES: CCOC(=O)c1c(C)nc(NCCCCCCCCCCNc2ccnc3cc(Cl)ccc23)nc1-c1ccccc1
- IC50 [1]: 1.78 µM
- IC50 [2]: 0.488 µM
- Ratio IC50 [3]: 0.2744

SMILES: Cc1nc(NCCNc2ccnc3cc(Cl)ccc23)nc(-c2ccccc2[N+](=O)[O-])c1C(=O)OC(C)C
- IC50 [1]: 0.173 µM
- IC50 [2]: 0.096 µM
- Ratio IC50 [3]: 0.5555
- CC50 [4]: 2.2 µM
- MCC [5]: ≥ 0.8 µM
- Ratio CC50/IC50 [6]: 22.9
- MCC [7]: 100 µM
- EC50 [8]: > 20 µM
- EC50 [9]: > 20 µM
- EC50 [10]: > 20 µM
- EC50 [11]: > 20 µM
- EC50 [12]: > 20 µM
- EC50 [13]: > 20 µM
- EC50 [14]: > 100 µM
- EC50 [15]: > 20 µM
- EC50 [16]: > 20 µM
- MCC [17]: 100 µM
- MCC [18]: > 100 µM
- EC50 [19]: > 100 µM
- EC50 [20]: > 100 µM
- EC50 [21]: > 100 µM
- EC50 [22]: > 0.8 µM
- EC50 [23]: > 0.8 µM
- EC50 [24]: > 0.8 µM
- EC50 [25]: > 0.8 µM
- EC50 [26]: > 0.8 µM
- EC50 [27]: > 0.8 µM
- EC50 [28]: > 20 µM
- EC50 [29]: > 20 µM
- CC50 [30]: 24.4 µM
- EC50 [31]: > 20 µM
- EC50 [32]: > 20 µM
- CC50 [33]: > 100 µM
- EC50 [34]: > 100 µM
- EC50 [35]: > 100 µM
- EC50 [36]: > 10 µM
- EC50 [37]: > 2 µM

SMILES: CCOC(=O)c1c(C)nc(NCC(C)Nc2ccnc3cc(Cl)ccc23)nc1-c1ccccc1 (stereo unspecified)
- IC50 [1]: 15.9 µM
- IC50 [2]: 28.1 µM
- Ratio IC50 [3]: 1.7683
- inhibition [38]: 35%

SMILES: CCOC(=O)c1c(C)nc(NCCCCCCCNc2ccnc3cc(Cl)ccc23)nc1-c1ccccc1
- IC50 [1]: 1.13 µM
- IC50 [2]: 0.618 µM
- Ratio IC50 [3]: 0.544
- inhibition [38]: 89%

SMILES: CC(N)C12CC3CC(CC(C3)C1)C2 (stereo unspecified) [RIMANTADINE]
- MCC [5]: > 200 µM
- EC50 [23]: > 200 µM
- EC50 [24]: > 200 µM
- EC50 [26]: > 200 µM
- EC50 [27]: > 200 µM

SMILES: NC12CC3CC(CC(C3)C1)C2 [AMANTADINE]
- CC50 [4]: > 200 µM
- MCC [5]: > 200 µM
- EC50 [22]: 89 µM
- EC50 [23]: 5 µM
- EC50 [24]: > 200 µM
- EC50 [25]: 154 µM
- EC50 [26]: 4.1 µM
- EC50 [27]: > 200 µM
